The source made the active and inactive calls. No cut-off for these calls is given here.
Tests used:
Homo sapiens = species: Homo sapiens; assay: Inhibition of canonical NF-kB signaling pathway in human THP1 cells assessed as reduction in LPS-induced IkBalpha degradation preincubated for 60 mins followed by LPS addition measured after 30 mins by immunoblot analysis; assay type: cell-based
Outline: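 THP-1 cells in RPMI-1640 with 10% FBS. Cells exposed 60 min to compound, then 30 min to LPS 1 µg/mL. Lysates immunoblotted at 20 µg/lane for IκBα and β-actin, with ECL detection. Band signals normalized as % of control; apparent IC50 by non-linear regression; mean ± SD of three independent experiments.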

[1] = biological target: T1, Inhibitor of nuclear factor kappa-B kinase subunit beta (Homo sapiens) (UniProt O14920); assay: Induction of IKKbeta phosphorylation at S177/181 residues in TNFalpha-stimulated human Jurkat cells at 10 uM preincubated for 60 mins followed by TNFalpha-stimulation for 20 mins by immunoblot analysis; assay type: cell-based
T1 sequence (whole entry): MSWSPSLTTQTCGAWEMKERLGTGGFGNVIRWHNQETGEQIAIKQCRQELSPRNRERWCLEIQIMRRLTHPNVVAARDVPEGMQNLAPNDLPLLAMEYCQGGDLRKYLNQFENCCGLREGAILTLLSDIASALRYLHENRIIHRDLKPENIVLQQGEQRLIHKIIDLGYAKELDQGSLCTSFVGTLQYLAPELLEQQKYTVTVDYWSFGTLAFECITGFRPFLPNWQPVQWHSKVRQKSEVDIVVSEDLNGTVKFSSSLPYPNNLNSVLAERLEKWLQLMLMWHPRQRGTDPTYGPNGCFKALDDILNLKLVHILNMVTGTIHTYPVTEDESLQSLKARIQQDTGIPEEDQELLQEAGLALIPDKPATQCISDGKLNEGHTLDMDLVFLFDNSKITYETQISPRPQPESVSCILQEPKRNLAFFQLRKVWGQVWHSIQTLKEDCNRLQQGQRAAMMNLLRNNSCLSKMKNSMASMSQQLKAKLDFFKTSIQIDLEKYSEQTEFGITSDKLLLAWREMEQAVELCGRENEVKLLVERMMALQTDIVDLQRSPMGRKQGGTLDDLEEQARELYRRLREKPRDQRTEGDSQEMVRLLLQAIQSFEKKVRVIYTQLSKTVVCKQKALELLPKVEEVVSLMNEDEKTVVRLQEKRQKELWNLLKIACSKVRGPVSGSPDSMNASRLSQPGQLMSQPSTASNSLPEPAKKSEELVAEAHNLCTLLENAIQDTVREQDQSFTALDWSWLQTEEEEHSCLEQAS
Outline: (§1)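 Jurkat E6.1 cells in X-VIVO 15 with 10% FBS, passages 5–10, were pretreated 60 min with 10 µM compound (DMSO vehicle), then stimulated 20 min with TNFα 15 ng/mL. Lysates were made with protease and phosphatase inhibitors, 20 µg/lane was run on 12% SDS-PAGE, and IKKα/IKKβ phosphorylation was detected by immunoblot with ECL. Three independent experiments were run.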

[2] = biological target: T2, Inhibitor of nuclear factor kappa-B kinase subunit alpha (Homo sapiens) (UniProt O15111); assay: Induction of IKKalpha phosphorylation at S176/180 residues in TNFalpha-stimulated human Jurkat cells at 10 uM preincubated for 60 mins followed by TNFalpha-stimulation for 20 mins by immunoblot analysis; assay type: cell-based; outline: as §1
T2 sequence (whole entry): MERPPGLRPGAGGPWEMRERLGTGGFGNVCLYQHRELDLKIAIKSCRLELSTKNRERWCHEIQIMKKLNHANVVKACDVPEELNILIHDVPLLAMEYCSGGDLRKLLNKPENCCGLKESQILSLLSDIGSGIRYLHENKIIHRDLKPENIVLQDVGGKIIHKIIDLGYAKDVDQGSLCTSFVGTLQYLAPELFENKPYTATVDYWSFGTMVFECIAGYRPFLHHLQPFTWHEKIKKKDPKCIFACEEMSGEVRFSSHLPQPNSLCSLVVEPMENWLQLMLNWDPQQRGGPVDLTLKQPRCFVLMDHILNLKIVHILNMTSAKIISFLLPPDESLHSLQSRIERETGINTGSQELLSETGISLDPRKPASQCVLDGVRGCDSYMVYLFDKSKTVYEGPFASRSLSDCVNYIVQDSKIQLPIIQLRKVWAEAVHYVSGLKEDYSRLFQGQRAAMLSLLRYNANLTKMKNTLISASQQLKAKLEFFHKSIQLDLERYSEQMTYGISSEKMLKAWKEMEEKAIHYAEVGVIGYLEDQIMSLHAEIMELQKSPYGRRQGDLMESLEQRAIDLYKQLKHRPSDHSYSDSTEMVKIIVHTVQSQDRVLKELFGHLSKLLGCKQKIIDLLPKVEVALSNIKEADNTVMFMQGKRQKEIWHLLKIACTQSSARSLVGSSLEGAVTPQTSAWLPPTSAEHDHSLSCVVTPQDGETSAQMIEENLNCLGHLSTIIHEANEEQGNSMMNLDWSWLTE

[3] = biological target: Inhibitor of NF-kappa-B kinase (IKK) (Homo sapiens) (UniProt O14920+O15111+Q9Y6K9); assay: Inhibition of IKKbeta/IKKalpha/NEMO complex immunoprecipated from TNFalpha-stimulated human Jurkat cells at 100 uM relative to control
[4] = biological target: T1, Inhibitor of nuclear factor kappa-B kinase subunit beta (Homo sapiens); assay: Inhibition of human IKKbeta at 100 uM using ERLLDDRHDSGLDSMKDEE as substrate after 60 mins in presence of ATP by ADP-Glo kinase assay relative to control

Compound	inhibition (Homo sapiens)	Activity [1]	Activity [2]	inhibition [3]	inhibition [4]
O=C(Nc1cc(C(F)(F)F)cc(C(F)(F)F)c1)c1nsnc1O	Dose-dependent effect	–	–	–	–
O=C(Nc1cc(C(F)(F)F)cc(C(F)(F)F)c1)c1cc(Cl)ccc1O [IMD-0354]	–	Active	Active	40%	5.43%

Source: ChEMBL document CHEMBL4261552, “4-Hydroxy-N-[3,5-bis(trifluoromethyl)phenyl]-1,2,5-thiadiazole-3-carboxamide: a novel inhibitor of the canonical NF-κB cascade” (Medchemcomm, 2017)
